Only some compounds are listed: those with a hit (about 2.2% of all), similar ones and a draw of the others.
APJ agonist: activates the human apelin receptor APJ; AID 2520; activation, % at 20 µM; CHO-K1 APJ PathHunter beta-arrestin, luminescence; 0% DMSO wells, 100% apelin; 330,000 compounds, 0.11% hits;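 active means activation more than six SD over the plate average, tested at 20 µM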
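Material: CHO-K1 APJ beta-arrestin complementation cell line; Input: cell density 1000 per well; Incubation: compound stimulation 90 min at 25 °C, detection 60 min; Signal: luminescence from split beta-galactosidase complementation, Galacton Star/Emerald II substrate; Controls: DMSO-only wells as negative, 10 nM Apelin-13 as positive control.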
APJ antagonist: antagonists of human APJ apelin receptor. inhibition, % at 20 µM. CHO-K1 APJ beta-arrestin complementation, luminescence. P35414. 330,000 compounds, 0.32% hits;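 active means inhibition above about 40% at 20 µM, limit read from the data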;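 further: cells challenged with 10 nM apelin-13 agonist together with compound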
CXCR6 block: CXCR6 (human) receptor inhibition; O00574; inhibition, % at 20 µM; CHO-K1 PathHunter CXCR6 beta-arrestin, luminescence; 360,000 compounds, 0.36% hits; AID 602244; in the data active means inhibition above about 34%, passing the limit was not always enough;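 further: antagonist mode with CXCL16 agonist at 10 nM final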
Target sequence (O00574 whole entry, looked up): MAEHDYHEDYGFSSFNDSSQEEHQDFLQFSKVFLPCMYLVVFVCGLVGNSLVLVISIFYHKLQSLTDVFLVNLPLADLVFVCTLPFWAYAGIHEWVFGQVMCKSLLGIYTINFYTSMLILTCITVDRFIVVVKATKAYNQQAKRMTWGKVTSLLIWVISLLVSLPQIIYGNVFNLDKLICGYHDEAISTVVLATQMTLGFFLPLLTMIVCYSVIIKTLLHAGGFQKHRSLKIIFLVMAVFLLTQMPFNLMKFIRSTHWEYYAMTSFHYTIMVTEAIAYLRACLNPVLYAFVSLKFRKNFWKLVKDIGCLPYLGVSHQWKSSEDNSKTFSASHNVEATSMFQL
m5-HT2A agonist: agonists of mouse serotonin 5-HT2A receptor (HTR2A); CHO-K1 mHTR2A beta-arrestin complementation, luminescence; percent of 30 µM serotonin response; P35363; AID 624169; activation, % at 7.6 µM; 360,000 compounds, 0.66% hits;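 active means activation above a run cutoff, the mean activation of all tested compounds plus 3 SD, cut at about 14% in these data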
EBI2 antag: antagonists of human EBI2 receptor | AID 651636 | 360,000 compounds, 0.81% hits | P32249 | inhibition, % at 5 µM | EBI2 beta-arrestin recruitment, luminescence, 7a,25-OHC stimulated; in the data active means inhibition above about 38%;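 further: enzyme fragment complementation signal reports receptor beta-arrestin coupling in cells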
CCR6 antag: antagonists of human CCR6 receptor. inhibition, % at 20 µM. 340,000 compounds, 0.49% hits. CHO-K1 CCR6 PathHunter beta-arrestin, luminescence, CCL20-stimulated. P51684;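 active means compounds whose inhibition of the agonist-driven luminescence signal at 20 µM reaches about 50%, limit read from the data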;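 further: cells stimulated with CCL20 at 14 nM final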
Target sequence (P51684 whole entry, looked up): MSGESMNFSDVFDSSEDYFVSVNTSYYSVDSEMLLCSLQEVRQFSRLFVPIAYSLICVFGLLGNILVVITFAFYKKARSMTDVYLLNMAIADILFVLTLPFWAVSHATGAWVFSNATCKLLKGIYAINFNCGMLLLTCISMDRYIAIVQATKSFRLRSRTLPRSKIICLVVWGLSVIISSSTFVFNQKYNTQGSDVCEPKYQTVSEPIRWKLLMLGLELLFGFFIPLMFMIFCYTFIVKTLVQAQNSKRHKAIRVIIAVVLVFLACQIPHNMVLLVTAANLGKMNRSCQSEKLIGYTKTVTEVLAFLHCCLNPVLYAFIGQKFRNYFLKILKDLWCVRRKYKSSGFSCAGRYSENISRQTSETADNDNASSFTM
Large screens that a line does not name were inactive.

C[C@H](CO)N1C[C@H](C)[C@@H](CN(C)S(=O)(=O)c2ccc(F)cc2)OCc2cn(nn2)CCCC1=O	none (no result: APJ agonist, APJ antagonist, CCR6 antag)
CCCCC(=O)N(C)c1c(CC)nc2c(OCc3cccc(Cl)c3)cccn12	none (no result: APJ agonist, APJ antagonist, CCR6 antag)
Cc1ccc2c(c1)c1ccc3c(c1n2C)C(=O)C=CC3=O	CXCR6 block 60, CCR6 antag 106
Cc1csc(SCC(=O)NCCc2ccc(Cl)cc2)n1	none
C#CCN(C[C@@H]1[C@@H](OC(=O)Nc2cccs2)[C@@H](OC(=O)Nc2cccs2)Cn2c(=O)n(CCCCCC)c(=O)n21)S(=O)(=O)c1ccc(C)cc1	none (no result: APJ agonist, APJ antagonist, CCR6 antag)
O=C1c2cccc3cccc(c23)C(=O)N1CC1CCN(CC(O)COc2ccc3ccccc3c2)CC1 (centres undefined)	EBI2 antag 56.7
O=C(c1ccc(S(=O)(=O)N2CCCC2)cc1)N1CCCCC1	none
COc1cc(/C=C2/CC/C(=C/c3ccc(O)c(OC)c3)C2=O)ccc1O	CXCR6 block 55.4, CCR6 antag 61.5
Cc1cccc(NC(=O)Oc2ccc(Cl)c3cccnc23)c1	CXCR6 block 46 (no result: APJ agonist, APJ antagonist, CCR6 antag)
CCOC(=O)C1(C)CCCN1C(=O)c1ccc(C(F)(F)F)nc1C (centres undefined)	none (no result: APJ agonist, APJ antagonist, CCR6 antag)
COc1ccc(C(=O)Oc2cc(/C=N/NC(N)=S)ccc2OC)cc1	none
CCCCC1(C)OC(=O)C(=Cc2ccc(N(C)C)cc2)C(=O)O1 (centres undefined)	m5-HT2A agonist 19.8
O=c1cnn([C@@H]2O[C@H](CO)[C@@H](O)[C@H]2O)c(=O)[nH]1	m5-HT2A agonist 22
COc1cc(C=C2C(=O)c3ccccc3C2=O)ccc1O	APJ antagonist 61.3
Cc1ccc(C)c2c1c1ccccc1n2C	none
CC(C)[C@H](NC(=O)c1c(F)cccc1F)C(=O)OCC(=O)NNC(=O)c1ccccc1	none (no result: APJ agonist, APJ antagonist, CCR6 antag)
CC1(C)NC(=O)N(CC(O)CN2CCOCC2)C1=O (centres undefined)	none
Cc1cccc(-c2cnc(C(O)c3ccc(-c4ccccc4)cc3)[nH]2)c1 (centres undefined)	none (no result: APJ agonist, APJ antagonist, CCR6 antag)
Cn1c2ccccc2c2ccc3c(c21)C(=O)C=CC3=O	CXCR6 block 70, CCR6 antag 109 (no result: APJ agonist, APJ antagonist)
CN(C)CC1CCC/C(=C\c2ccc(OC(=O)c3ccc(Cl)cc3)cc2)C1=O (centres undefined)	CCR6 antag 59.5 (no result: APJ agonist, APJ antagonist)
CCC1(CC)Cc2ccccc2-c2nc(NN)[nH]c(=O)c21	CCR6 antag 50.2
CC1CCN(S(=O)(=O)c2ccc(NC(=S)NC(=O)c3ccc(Cl)cc3)cc2)CC1	CCR6 antag 54.9
C=CCOc1cccc(C(=O)/C=C2/C(=O)Nc3ccccc32)c1	EBI2 antag 84
COc1cc2c(cc1[N+](=O)[O-])-c1ccc([N+](=O)[O-])cc1C2=NNC(N)=S	none (no result: APJ agonist, APJ antagonist, CCR6 antag)
COc1ccc(C2=Nc3ccccc3N(C(=O)c3ccncc3)C2C(=O)NC(C)C)cc1 (centres undefined)	none (no result: APJ agonist, APJ antagonist, CXCR6 block, CCR6 antag)
CCOc1cc(/C=C2\C(=O)ON=C2C)ccc1OCc1ccccc1	APJ agonist 9.7
COC(=O)c1ccc(C23CC4(C2)[C@H](CN(Cc2cccnc2)[C@@H]4c2ccccc2)C3c2ccccc2)cc1 (some centres undefined)	none
CC1Sc2ccc(C(=O)N(CCc3ccccc3)Cc3ccccc3)cc2NC1=O (centres undefined)	none (no result: APJ agonist, APJ antagonist, CCR6 antag)
COc1ccc(CCC(=O)Nc2c(-c3ccc(N(C)C)cc3)[nH][nH]c2=O)cc1	m5-HT2A agonist 16 (no result: APJ agonist, APJ antagonist, CCR6 antag)
O=C(C#Cc1ccccc1)c1cccc([N+](=O)[O-])c1	CXCR6 block 91, CCR6 antag 93
c1ccc(-c2ccc(CN3CCN(c4ncccn4)CC3)cc2)cc1	m5-HT2A agonist 16.1
Nc1[nH]n2c(=O)cc(-c3ccccc3)nc2c1N=Nc1ccccc1	CCR6 antag 51
CNC(=O)Nc1ccc2snnc2c1	none
CN(C)CC1CCC/C(=C\c2ccc(OC(=O)/C=C/c3ccccc3)cc2)C1=O (centres undefined)	CCR6 antag 62.5 (no result: APJ agonist, APJ antagonist)
COc1cc2nc(C3CCC3)nc(N3CCN(c4ccccn4)CC3)c2cc1OC	EBI2 antag 52.5
COc1cc(/C=C2\COC/C(=C\c3ccc(O)c(OC)c3)C2=O)ccc1O	APJ antagonist 44.2, CXCR6 block 40.7, CCR6 antag 56.0
COc1ccc(OC)c2c1C(=O)C(Cl)=C(Cl)C2=O	CXCR6 block 102.1, CCR6 antag 105.0
COCC(=O)Nc1ccc([N+](=O)[O-])cc1OC	none
C=C1C(=O)OC2CC1C(OC(C)=O)CC(C)=CCCC(C)=CCCC2(C)O (centres undefined)	EBI2 antag 51 (no result: APJ agonist, APJ antagonist, CCR6 antag)
Cc1ccc(C(=O)c2cnc3cc4c(cc3c2S(=O)(=O)c2ccccc2)OCCO4)cc1	none
CCC(=O)N1CCCC(C(=O)Nc2nc3ccccc3[nH]2)CC1 (centres undefined)	none (no result: APJ agonist, APJ antagonist, CCR6 antag)
O=C(N/N=C/c1cn(-c2ccccc2)nc1-c1cccs1)c1ccncc1	CCR6 antag 53
O=C(CC1CC2CCC1C2)N1CCN(S(=O)(=O)c2ccc(C(F)(F)F)cc2)CC1 (centres undefined)	none (no result: APJ agonist, APJ antagonist, CCR6 antag)
c1ccc2c(c1)oc1c(-c3cccc4nccn34)cccc12	none (no result: APJ agonist, APJ antagonist, CCR6 antag)
Cc1noc(C)c1C(=O)N1CCC1(C)C(=O)NS(=O)(=O)c1cccc(F)c1 (centres undefined)	none (no result: APJ agonist, APJ antagonist, CCR6 antag)
O=C(Nc1ccc2ccccc2c1)OC1CCS(=O)(=O)C1 (centres undefined)	none (no result: APJ agonist, APJ antagonist, CCR6 antag)
CCOC(=O)C1=C[C@@H](C(C)(C)C)N(S(=O)(=O)c2ccccc2C)[C@H]1c1ccc(Cl)cc1	none (no result: APJ agonist, APJ antagonist, CCR6 antag)
CCCCN(CC)c1nc(-c2ccncc2)nc2ccccc12	none
COc1ccc(NC(=O)CN2CCN(S(=O)(=O)c3ccc(Cl)cc3)CC2)cc1Cl	EBI2 antag 37.8
CN(C)c1ccc(/C=N/N=C2/NC(=O)/C(=C/c3ccc([N+](=O)[O-])cc3)S2)cc1	CCR6 antag 53
Nc1nc2c(s1)CCCCCCCCCC2	none
Brc1ccc(-c2nc3c4ccccc4ccn3c2Cc2ccccc2)cc1	none (no result: APJ agonist, APJ antagonist, CCR6 antag)
CCCN1C(=O)/C(=C2/C=Cc3ccccc3N2CC)SC1=S	APJ antagonist 42
O=C(NCCc1ccccc1)C1CCC(Cn2c(=O)c3ccccc3n(Cc3cccc(Cl)c3)c2=O)CC1 (centres undefined)	none
COc1ccc(-c2c(C(=O)c3ccccc3)[nH]c(N)c2C(=O)NCc2ccccc2)cc1OC	none (no result: APJ agonist, APJ antagonist, CCR6 antag)
COc1ccc(C(=O)Nc2nc(-c3ccc([N+](=O)[O-])cc3)c(-c3ccc(OC)cc3)s2)cc1	CCR6 antag 60.5
CC(=O)N1CCn2c3c(c(=O)c4cc(C)ccc42)CCC31 (centres undefined)	APJ antagonist 40.4
